Experimental data pooled from the literature.
Each line is one published result; the experiments were not run side by side.

The EC50 of `Cc1cc(C)c(C#N)c(SCC(=O)c2cccc(N)c2)n1` is reported as over 64 µM (Trypanosoma brucei; parasite growth, resazurin).
`Cc1[nH]c(C(=O)Nc2ccc(C(=O)NCC(=O)O)cc2N2CCN(C(=O)OC(C)(C)C)CC2)c(Cl)c1Cl` has an MIC of over 32 µg/mL (Enterococcus faecium; microbial growth, broth dilution; ATCC35667).
`O=C(O)c1ccc2c(c1)nc(Nc1cccc(Cl)c1)c1ccncc12` has an IC50 of 6.9 µM (SK-MES-1; cell growth or viability, resazurin; 48 h).
With `O=C(N/N=C/c1ccc([N+](=O)[O-])o1)c1cn(Cc2ccccc2)c2ccc([N+](=O)[O-])cc2c1=O` the EC50 was 0.37 µM (Trypanosoma brucei; parasite growth, resazurin; 72 h).
`Cc1[nH]c(C(=O)Nc2ccc(C(=O)NCC(=O)O)cc2N2CCNCC2)c(Cl)c1Cl.Cl` has an MIC of over 32 µg/mL (Enterococcus faecium; microbial growth, broth dilution; ATCC35667).
`Cc1cc(C)c(C#N)c(SCC(=O)c2ccccn2)n1` gave an EC50 of 18 µM (Trypanosoma brucei; parasite growth, resazurin; RHODESIENSE).
With `C=CC(=O)NC1CCN(c2ncc3ncnc(Nc4ccc(Oc5ccc6c(c5)ncn6C)c(C)c4)c3n2)CC1` the EC50 was 5.24 µM (DoTc2-4510; cell growth or viability).
`Cn1nnc(-c2cccnc2SCC(=O)c2ccc(F)cc2)n1` has an EC50 of over 64 µM (Trypanosoma brucei; parasite growth, resazurin; RHODESIENSE).
The MIC of `Cc1[nH]c(C(=O)Nc2ccc(C(=O)NCc3n[nH]c(=O)o3)cc2N2CCNCC2)c(Cl)c1Cl.Cl` is reported as over 32 µg/mL (Enterococcus faecium; microbial growth, broth dilution; ATCC35667).
The IC50 of `Nc1ccc(/C=C/C(=O)N2CCc3c(oc4c(-c5ccc(F)cc5)cc(-c5ccc(C(=O)N6CCOCC6)nn5)cc34)C2)cn1` is reported as over 20 µM (CFPAC-1; cell growth or viability, CCK-8; 72 h).
The EC50 of `COc1ccc2c(c1)c(=O)c(C(=O)N/N=C/c1ccc([N+](=O)[O-])s1)cn2Cc1ccccc1` is reported as 0.41 µM (Trypanosoma brucei; parasite growth, resazurin; 72 h).
For `Cc1cc(C)c(C#N)c(SC2COc3ccccc3C2=O)n1` (stereo not drawn), the EC50 was 51.2 µM (Trypanosoma brucei; parasite growth, resazurin).
With `Cc1[nH]c(C(=O)Nc2ccc(C(=O)NCC(=O)O)cc2N2CC[C@H](N)C2)c(Cl)c1Cl.Cl` the MIC was over 32 µg/mL (Enterococcus faecium; microbial growth, broth dilution; ATCC35667).
`NNC(=O)c1cn(Cc2ccccc2)c2ccc(Oc3ccccc3)cc2c1=O` has an EC50 of 0.43 µM (Trypanosoma brucei; parasite growth, resazurin; 72 h).
The IC50 of `Nc1ccc(/C=C/C(=O)NCc2cc3cc(-c4ccc(C(=O)N5CCC(F)(F)CC5)cc4)cc(-c4ccc(F)cc4)c3o2)cn1` is reported as over 20 µM (CFPAC-1; cell growth or viability, CCK-8; 72 h).
